Experimental data reported in PubChem BioAssay AID1242 (PCMD, 2008).
Among all 120,000 compounds or so, about 20 (0.02%) were called active. The entries come from a sample that favours actives as a whole. Values without a mark were called inactive.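 Rule for the calls: active = inhibition above 30.3% in the primary screen of four-compound pools, then above 30% when the compound was retested; inconclusive = passed the primary limit but could not be retested; inactive = the rest.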

Experiment: clotrimazole potentiators killing C. albicans biofilm, primary screen, 4-compound mixtures (AID 1242);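 note: compounds exposed to preformed 24 h biofilms for 48 h; 0% = untreated biofilm control and 100% = clotrimazole plus chlorhexidine kill blank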
Details: C. albicans biofilm persisters + clotrimazole, fluorescence viability, primary screen in compound mixtures, stronger effect = higher value; at 7.6 µM unless noted
Summary of the method: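 Assay system: C. albicans biofilms / Medium: RPMI/MOPS medium, pH 7.0 / Schedule: biofilm formation 24 h, compound exposure 48 h, 37 °C / Measured by: Alamar Blue fluorescence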

Row | SMILES | inhibition [%]
1 | CC1Cc2ccccc2N1S(=O)(=O)c1ccc(Cl)nc1 (stereo unspecified) | 14.3
2 | Cc1cc2nc(C(F)(F)F)cc(-c3cccs3)n2n1 | 8.23
3 | COc1ccc(C(=O)C2CCCN(C(=O)c3cc4nc(C)cc(C)n4n3)C2)cc1F (stereo unspecified) | 16.6
4 | CCOC(=O)C1(Cc2cccc(OC)c2)CCN(C(C)COC)CC1 (stereo unspecified) | 14.5
5 | NCC(=O)c1cccc2ccc[n+]([O-])c12 | 12.9
6 | N=c1c2c3c(sc2ncn1N)CCCC3 | 20.4
7 | CCOC(=O)CN1CCC(c2ccccc2)CC1 | 13.7
8 | Cc1cc(N)n(-c2ccc(S(=O)(=O)N3CCCC3)cc2[N+](=O)[O-])n1 | 11.7
9 | CC(=O)c1cccc(-n2nnnc2SCC(=O)NNC(=O)C2CCCCC2)c1 | 5.73
10 | C/C(=N/Nc1ccc(Cl)cc1)c1cnnc(-c2ccccc2)n1 | 7.24
11 | COc1ccc(Cl)cc1N(CC(=O)N/N=C/c1ccc(OCC(N)=O)cc1)S(C)(=O)=O | 20.2
12 | S=C(NCCc1ccccc1)N1CCn2cccc2C1c1ccncc1 (stereo unspecified) | 11.1
13 | COc1ccccc1C(c1nnnn1CC1CCCO1)N1CCN(c2ccccc2)CC1 (stereo unspecified) | 29.3
14 | COc1ccc(NC(=O)CSc2nnc(-c3ccccc3F)n2C2CC2)cc1S(N)(=O)=O | 7.66
15 | O=C(Cn1c(N2CCN(C/C=C/c3ccccc3)CC2)nc2ccccc21)c1ccccc1 | 9.46
16 | CCC(C)(C)NC(=O)CN(C(=O)CCC(=O)Nc1cc(C)ccn1)c1ccc2c(c1)OCCO2 | 1.7
17 | Cc1ccc(OCC(=O)NC(C)c2ccccc2)c([N+](=O)[O-])n1 (stereo unspecified) | 8.35
18 | CCc1cc2c(=O)c(-c3nc4ccccc4n3C)c(CCCC(=O)O)oc2cc1OC(=O)C(C)(C)C | 14.2
19 | COC(=O)Cc1ccc(NC(=S)NCc2ccco2)cc1 | 1.39
20 | Cc1ccc(Cl)cc1NC(=O)C1CCN(S(C)(=O)=O)CC1 | -19.3
21 | CSc1nc(C)nc(C2CC2)c1C#N | 26.1

Row | SMILES | inhibition [%]
22 | CCc1nc2sc(C(=O)O)c(N)c2c2c1CCCC2 | 17.7
23 | O=C1Nc2cc(Cl)c(Cl)cc2N(O)N1c1ccccc1Cl | 16.7
24 | CC1=CC=CC2=N/C(=N\S(=O)(=O)c3ccc(F)cc3F)c3ccccc3CN12 | 14.1
25 | NNC(=O)c1cccc(COCC(F)(F)C(F)F)c1 | 11.2
26 | CC(C)(C)n1nc2c(c1NC(=O)c1cc3ccccc3o1)CSC2 | 8.07
27 | CC(=O)NC(=S)Nc1ccc(NC(=O)c2cccnc2)cc1 | 26.7
28 | CN(c1ccccc1)S(=O)(=O)c1ccc(Cl)c(C(=O)OCC(N)=O)c1 | 9.93
29 | COc1ccc2nc(Nc3nc(-c4ccncc4)cs3)sc2c1 | 12.3
30 | COCCCNC(=O)Cn1c(=O)n(Cc2ccccc2Cl)c(=O)c2cc(OC)c(OC)cc21 | 5.13
31 | COc1ccc(N=C(C)c2sc3ccccc3c2O)cc1 | 24.2
32 | Cc1ccc(Cl)c(OCC(=O)NN2CCN(C)CC2)c1 | 16.5
33 | CC1=C(C)CC(C(=O)NC(C)CCc2ccccc2)C(C(=O)O)C1 (stereo unspecified) | -32
34 | C/C(CCc1ccccc1)=N\NC(=O)c1ccc(CN2CCOCC2)cc1 | 20.4
35 | COc1ccc(S(=O)(=O)N(C)CC(=O)N2CCCC2)cc1Cl | 15.4
36 | COc1ccc(/C=N/NC(=O)CNC(=O)c2ccc(S(=O)(=O)N3CCCC3)cc2)c(OC)c1 | 1.69
37 | O=C(Cc1ccc(F)cc1)N/N=C/c1ccc2c(c1)OCO2 | -22.6
38 | Cc1nnc(Nc2ccccc2F)s1 | 16.6
39 | CCC(=O)c1ccc(N2CCN(C(=O)c3cc([N+](=O)[O-])ccc3F)CC2)c(F)c1 | -4.84
40 | Cn1c(SCC(=O)NC2CCCCC2)nnc1-c1ccc(N)cc1 | 21.9
41 | COc1ccc(C(=O)NCC(=O)N/N=C/c2ccc([N+](=O)[O-])s2)cc1OC | 20.6
42 | C/C(=N/OC(=O)c1c(-c2c(F)cccc2Cl)noc1C)c1cnccn1 | 10.3

Row | SMILES | inhibition [%]
43 | CC(=O)N/C(=C\c1ccc(F)cc1)C(=O)NC(Cc1ccccc1)C(=O)O (stereo unspecified) | 14.6
44 | N#Cc1c(NCCO)ccc([N+](=O)[O-])c1NCCO | 15.9
45 | Nn1c(SCc2ccccc2)nnc1C1CCCCC1 | 25.1
46 | Cc1ccc(C(=O)O)cc1N1C(=O)CCCC1=O | 29.3
47 | O=C(O)CC/C(=N\NC(=O)c1ccc(F)cc1)c1ccc(Br)cc1 | 0.26
48 | O=C1COc2ccc(C(=O)COC(=O)c3cccnc3Cl)cc2N1 | 3.67
49 | Cn1c(=O)c2c(ncn2CC(=O)N/N=C/c2cn[nH]c2-c2ccc(F)cc2)n(C)c1=O | 8.1
50 | CCOC(=O)c1c(CN(C)C)n(-c2ccccc2)c2cc(Br)c(O)cc12 | 6.02
51 | O=C(NCCN1CCOCC1)c1ccc2c(c1)N(Cc1ccc(Cl)cc1)CCS2 | -21.2
52 | Cc1cccc(NC(=S)NCCc2ccc(F)cc2)c1C | 13.3
53 | Cc1ccc(N2C(=O)SC(N(CC(=O)O)c3ccc(C)cc3)C2=O)cc1 (stereo unspecified) | 30.1
54 | COc1cc(OC)c(C(=O)OCC(=O)N2CC(=O)Nc3ccccc32)cc1OC | 16
55 | Cc1nn(C)c(C)c1CN(C(=O)CCc1nnc(Cc2c[nH]c3ccccc23)o1)C(C)C | 21.1
56 | C/C(=N\NC(=O)c1cccnc1)c1ccc(-c2ccccc2)cc1 | 11.8
57 | Cc1ccc(S(=O)(=O)N(CC(=O)NN=C2CCN(C)CC2)c2ccc(F)cc2)cc1 | 12.2
58 | CC(CO)(CO)NC(=O)c1ccc(=O)[nH]n1 | 20.4
59 | NNC(=O)C1CC(O)CN1S(=O)(=O)c1ccc(Cl)cc1 (stereo unspecified) | -0.83
60 | Cc1ccccc1NC(=O)NNC(=O)OC(C)(C)C | 17.1
61 | COc1ccc(C(=O)CSc2nnnn2C)c(OC)c1 | 0.17
